Bioassay records deposited in PubChem BioAssay by several laboratories.
A selection: hits, their analogues and other compounds. The true share with any hit is near 3%.
SENP1 FRET inh = human SENP1 catalytic domain inhibitors, primary screen, biochemical, FRET, uHTS; recombinant SENP1 catalytic domain, CyPet-SUMO1-YPet FRET cleavage; inhibition, % at 10 µM; 0.21% of 360,000 active; AID 624204, 2012;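 active means inhibition at least 30% at 10 µM, raw YFP signal under a set limit, fluorescence ratio 0.5 to 1.5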;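 further: 0% = enzyme with DMSO and 100% = no enzyme wells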
Target sequence (Q9P0U3 419-644 limits assumed): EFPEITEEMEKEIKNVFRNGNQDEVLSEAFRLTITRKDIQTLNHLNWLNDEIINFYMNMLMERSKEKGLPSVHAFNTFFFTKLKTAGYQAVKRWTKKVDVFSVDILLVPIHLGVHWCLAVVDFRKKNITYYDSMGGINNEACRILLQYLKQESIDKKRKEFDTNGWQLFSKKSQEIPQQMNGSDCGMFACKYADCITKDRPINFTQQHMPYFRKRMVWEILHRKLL
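Assay system: hSENP1 catalytic domain, recombinant. Amount: SENP1 enzyme, 20 pM final. Schedule: 50 min reaction, RT, dark. Technique: FRET, CFP and YFP emission. Control set: no-enzyme wells low, DMSO-plus-enzyme wells high control.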
H9c2 protect = cardioprotection against H2O2-induced cell death, primary screen, uHTS, H9c2 cells, ATPLite luminescence | H9c2 cardiomyocytes, H2O2 injury protection, 2 h | protection from H2O2 cell death, % at 20 µM | 0.63% of 360,000 active | AID 588492, 2011;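 active means compounds giving at least 50% protection of heart cells from peroxide-induced death in the single-dose screen, raw or plate-pattern-corrected value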;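 further: 0% = DMSO wells with peroxide and 100% = DMSO wells without peroxide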
HNF4A DNA FP = change in binding of human HNF4A to DNA, primary screen, biochemical, fluorescence polarization, FITC-DNA; Hepatocyte nuclear factor 4-alpha (Homo sapiens), P41235; 0.3% of 360,000 active; activity change, % at 10 µM; AID 1224865, 2016; 1 h; in the data active means activity change above about 30%, passing the limit was not always enough
Myeloid diff 2 = induction of myeloid progenitor differentiation, primary screen, cell-based, flow cytometry, MLPCN library; calls only at 10 µM; AID 624256, 2012; ER-HoxA9 myeloid progenitors, lysozyme-GFP differentiation; 1% of 360,000 active;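 active means normalized GFP-positive differentiation at or above the plate's own cutoff, the solvent-only control mean plus 3 SD; inconclusive means no clear call, values can overlap the other calls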;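 further: cells exposed to compound for four days before flow analysis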
Exocytosis inh = LAMP-1 surface exposure blockers, TALL-104 cells – cell-based, flow cytometry, MLPCN library, primary screen; inhibition, % at 10 µM; TALL-104 LAMP-1 surface exposure; cells stimulated with thapsigargin and PMA; 0.66% of 360,000 active;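 active means inhibition above about 55%, limit read from the data; inconclusive means no clear call, values can overlap the other calls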
Pemphigus Ab inh = inhibitors of pemphigus antibody binding to DSG3, primary screen, biochemical, bead-based, flow cytometry, scFv-GFP | AID 588358, 2011 | 0.48% of 310,000 active | Desmoglein-3 (Homo sapiens), P32926 | DSG3-coupled beads, scFv-anti-DSG3-GFP binding; hits give low values | binding (percent of control), % at 10 µM;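 active means binding more than 3 SD below its plate's average and above zero; inconclusive means below that plate limit but binding exactly zero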;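 further: hits lower antibody fragment binding to DSG3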
Numbers without * were called inactive; i = inactive; u = inconclusive; x = no result given; + = active, no number.

SMILES	SENP1 FRET inh	H9c2 protect	HNF4A DNA FP	Myeloid diff 2	Exocytosis inh	Pemphigus Ab inh
CN(C)C(=O)c1cccc(-c2cnc3c(NC=O)cc(-c4ccccc4Cl)cn23)c1	-25.0	1.1	0.7	i	-1.9	x
O=C(CCc1nc2ccccc2c(=O)[nH]1)N1CCN(c2ccccc2Cl)CC1	-0.1	63.9*	-1.4	i	-4.5	98.0
CCN1CCN(C(=O)N2CCOCC2)CC1	2.1	10.0	-0.1	i	-2.5	108.7
CC1(C(=O)Nc2ccc3ccccc3c2)CCC(=O)N1CCOc1ccccc1 (centres undefined)	-23.6	-3.9	-2.3	i	3.4	x
CCOc1cc(/C=C/c2nc3ccccc3c(=O)[nH]2)ccc1O	2.8	57.1*	2.9	i	-8.7	98.1
CCN1CCN(C(CNS(=O)(=O)c2ccccc2)c2ccccc2)CC1 (centres undefined)	4.5	2.3	0.0	i	-5.5	105.5
O=C(Nc1ccc(Cl)c(Cl)c1)c1ccc(Cn2c(=O)[nH]c3ccsc3c2=O)cc1	-0.9	-1.6	-0.6	i	-0.6	66.3*
O=C1CS/C(=N/N=C/c2cccs2)N1Cc1ccc(F)cc1	2.7	-25.5	1.0	i	-25.7	70.0*
CC(C)C(NS(=O)(=O)c1c(Cl)cccc1Cl)C(=O)OCC(=O)c1c[nH]c2ccccc12 (centres undefined)	-1.0	-7.3	-1.2	+	0.6	112.6
CNC(=O)C[C@@H]1C(=O)N(C2CCCCC2)CC1(C)C	0.2	16.9	-1.9	+	-0.6	103.6
C=C1c2cccc(O)c2C(O)=C2C(=O)[C@]3(O)C(O)=C(C(N)=O)C(=O)[C@@H](N(C)C)[C@@H]3[C@@H](O)[C@H]12	31.4*	2.2	-51.9	i	-0.8	96.5
O=C(CCN1C(=O)/C(=C/c2ccc(F)cc2)SC1=S)NC1C=CS(=O)(=O)C1 (centres undefined)	3.5	-13.5	-2.9	u	-4.2	59.7*
Cc1ccc2c(n1)sc1c(-c3ccc(Br)cc3)c(C#N)c(N)nc12	-24.4	-11.0	5.2	i	11.8	74.3*
O=C(N/N=C/c1cn(-c2ccccc2)nc1-c1cc2ccccc2o1)c1ccncc1	1.0	31.1	4.3	+	10.9	99.5
O=C(Nc1ccc(N2CCOCC2)cc1)C1CC(=O)N(c2ccccc2)C1 (centres undefined)	2.3	1.5	2.4	i	1.0	90.3
Cc1cc(C)c(S(=O)(=O)Nc2ccc(C(=O)O)cc2)cc1S(=O)(=O)Nc1ccc(C(=O)O)cc1	2.3	0.9	-1.8	i	-7.2	x
CCOC(=O)C1=C(C)N=c2sc(=Cc3cc(Cl)c(OCC(=O)O)c(OC)c3)c(=O)n2C1c1ccccc1Cl (centres undefined)	-28.8	-10.0	13.4	+	7.3	x
Cc1ccc(-c2nc3sc(C#N)c(N)n3c(=O)c2C#N)cc1	-15.2	-2.6	30.0	i	-1.7	67.8*
CCc1ccc(/C=C/C(=O)C2C(=O)c3ccccc3C2=O)cc1	7.3	-12.8	-8.4	+	2.2	109.3
O=C(/C=C/c1ccccc1)C1C(=O)c2ccccc2C1=O	2.2	-18.9	-2.1	i	-3.7	108.2
COc1ccccc1OCC(=O)Nc1cccc(-c2nnc(-c3ccco3)o2)c1	1.5	64.3*	10.4	i	0.9	103.9
Cc1csc(C)[n+]1CC(=O)c1ccccc1	-0.1	-2.0	1.6	i	-10.8	120.7
CC[C@@]12C(=O)N(c3cccc(Cl)c3)C(=O)N1[C@H](c1ccc(Br)cc1)[C@@H]1C(=O)N(C(C)(C)C)C(=O)[C@@H]12	-0.2	-3.4	-3.7	i	-1.9	100.4
COc1cccc(-n2nnnc2S(C)(=O)=O)c1	0.7	-14.0	-0.1	u	80.0*	98.5
CN(C)S(=O)(=O)NCC1CCCN(Cc2ccc(-c3ccccc3)cc2)C1 (centres undefined)	-2.1	-1.2	1.8	i	44.5	104.8
SMILES	SENP1 FRET inh	H9c2 protect	HNF4A DNA FP	Myeloid diff 2	Exocytosis inh	Pemphigus Ab inh
CC(C)CC(=O)NC(=S)Nc1ccc(N2CCOCC2)cc1	0.6	4.3	2.1	+	-9.6	113.7
Oc1ccc2ccccc2c1Br	0.9	-9.2	0.1	i	-2.6	93.3
CC(=O)Nc1cccc(NC(=O)CSc2ccc(-c3ccccn3)nn2)c1	1.5	67.4*	6.0	i	1.5	77.6
N#CC1=C(S)N=C(N)C(c2nc(-c3ccccc3)cs2)C12CCCC2 (centres undefined)	-7.3	4.0	7.9	i	70.5*	104.3
COc1ccc(Br)cc1/C=N/NC(=O)c1ccc(COc2ccc3c(c2)CCC3)o1	-9.3	11.8	-1.2	+	-0.3	114.5
COC(=O)c1ccc2c(c1)NC(=O)CS2	-3.8	1.0	3.1	i	-2.0	100.7
C[n+]1ccc(/C=C/c2cccs2)cc1	-39.1	-0.4	5.6	u	-2.1	106.3
Cc1cccnc1NC(=O)CCc1nnc2ccc(N3CCC4(CC3)OCCO4)nn12	1.4	7.6	2.5	i	-0.8	91.5
Nc1nonc1-n1nnc(C(=O)N/N=C/c2ccncc2)c1CSc1ccccc1	2.2	3.9	-6.2	i	-1.2	101.9
O=C(COC(=O)c1ccc(S(=O)(=O)N2CCCC2)cc1)NCc1ccc(Cl)cc1	1.9	-1.4	3.6	i	2.4	70.6*
COc1ccccc1NS(=O)(=O)c1ccc(O)cc1	0.1	5.0	0.0	i	1.5	103.2
O=C(NCCc1c[nH]c2ccccc12)c1cc([N+](=O)[O-])cc([N+](=O)[O-])c1	1.2	2.2	0.7	i	2.1	96.6
CCn1c2ccccc2c2nc3ccccc3nc21	-22.2	-0.6	0.9	i	1.3	111.0
O=C(COC(=O)/C=C/c1cccc(Cl)c1)Nc1c(F)cccc1F	1.7	-2.2	-3.2	i	11.9	-5.5*
CC(C)C1C(=O)CC(c2ccccc2)NC1c1ccccc1 (centres undefined)	0.6	-4.3	37.7*	i	0.4	109.3
COc1ccc(C(=O)/C=C/Nc2ccc(S(N)(=O)=O)cc2)cc1OC	-123.7	3.0	2.4	i	1.2	71.0*
O=S(=O)(c1ccc(F)cc1)N1CCN(c2nc(-c3cccnc3)nc3ccccc23)CC1	-3.3	34.8	1.1	i	-3.0	u
COc1ccc(CCn2c(N3CCN(C)CC3)nc3c2c(=O)[nH]c(=O)n3C)cc1	3.1	-0.3	4.2	i	-1.3	x
CC(=O)N(Nc1ccccc1)c1ccccc1	0.4	-1.6	-1.7	i	1.1	67.3*
O=C(Cc1ccc2ccccc2c1)NC(Cc1ccccc1)C(=O)O (centres undefined)	1.1	0.2	-0.5	i	-5.6	99.2
O=C(NCCN1C(=O)S/C(=C\c2ccc(Cl)c(Cl)c2)C1=O)c1cnccn1	0.6	-0.4	2.7	i	-6.9	88.4*
CCOC(=O)c1ccc(NC(=O)c2ncn3c2C(=O)NC[C@@H]3C)cc1	-1.5	-5.2	4.0	i	-4.0	x
